Measurements: ChEMBL document CHEMBL1811848 (Bioorg Med Chem Lett, 2011)

Experiments:
[1] = biological target: T1, Peroxisome proliferator-activated receptor alpha (Homo sapiens, UniProt Q07869); assay: Transactivation of human PPARalpha expressed in human HepG2 cells co-transfected with PPRE3-TK-Luc by luciferase reporter gene assay; assay type: cell-based
T1 sequence (Q07869 whole entry): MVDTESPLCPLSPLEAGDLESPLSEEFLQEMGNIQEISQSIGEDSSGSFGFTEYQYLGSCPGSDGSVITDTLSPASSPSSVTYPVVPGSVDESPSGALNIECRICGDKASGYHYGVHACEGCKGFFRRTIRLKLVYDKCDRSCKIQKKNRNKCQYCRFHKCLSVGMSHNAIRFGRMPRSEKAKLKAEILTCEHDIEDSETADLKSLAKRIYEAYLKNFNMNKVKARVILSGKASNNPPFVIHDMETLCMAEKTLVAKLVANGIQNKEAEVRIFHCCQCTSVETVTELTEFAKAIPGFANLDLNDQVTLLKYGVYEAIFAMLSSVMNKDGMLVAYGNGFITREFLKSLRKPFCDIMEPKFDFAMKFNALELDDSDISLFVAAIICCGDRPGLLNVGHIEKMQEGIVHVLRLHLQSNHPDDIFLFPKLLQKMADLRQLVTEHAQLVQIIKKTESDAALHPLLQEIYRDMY

[2] = biological target: T2, Peroxisome proliferator-activated receptor gamma (Homo sapiens) (UniProt P37231); assay: Transactivation of human PPARgamma expressed in human HepG2 cells co-transfected with PPRE3-TK-Luc by luciferase reporter gene assay relative to Rosiglitazone; assay type: cell-based
T2 sequence (whole entry): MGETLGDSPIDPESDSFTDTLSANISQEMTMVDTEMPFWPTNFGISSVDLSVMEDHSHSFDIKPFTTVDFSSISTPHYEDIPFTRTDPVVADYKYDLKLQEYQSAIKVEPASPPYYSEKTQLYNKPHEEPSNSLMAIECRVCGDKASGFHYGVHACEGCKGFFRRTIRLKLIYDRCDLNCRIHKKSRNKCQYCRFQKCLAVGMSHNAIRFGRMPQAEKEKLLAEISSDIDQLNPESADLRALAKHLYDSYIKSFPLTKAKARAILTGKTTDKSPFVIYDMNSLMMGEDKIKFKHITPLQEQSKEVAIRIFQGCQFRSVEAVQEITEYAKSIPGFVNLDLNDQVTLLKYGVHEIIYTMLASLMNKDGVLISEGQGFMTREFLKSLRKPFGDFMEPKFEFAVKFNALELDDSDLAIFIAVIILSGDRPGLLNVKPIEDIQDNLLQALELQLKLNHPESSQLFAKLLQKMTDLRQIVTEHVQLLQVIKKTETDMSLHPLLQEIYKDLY
Method in brief: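 Same HepG2 hPPARα or hPPARγ / PPRE3-TK-luc luciferase transactivation assay. Efficacy expressed as percent of maximal response, normalized to 100% for the reference agonist: WY-14643 for α, rosiglitazone for γ.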

Mus musculus [3] = assay: Hypolipidemic activity in Swiss albino mouse assessed as reduction in triglyceride level at 0.01 mg/kg, po; assay type: functional; set-up: scale not given: the % may be the effect or the level left
Mus musculus [4] = assay: Hypolipidemic activity in Swiss albino mouse assessed as reduction in triglyceride level at 1 mg/kg, po; assay type: functional; set-up: scale not given: the % may be the effect or the level left
Mus musculus [5] = assay: Hypolipidemic activity in Swiss albino mouse assessed as reduction in triglyceride level at 3 mg/kg, po; assay type: functional; set-up: scale not given: the % may be the effect or the level left
Mus musculus [6] = species: Mus musculus; assay: Hypolipidemic activity in db/db mouse assessed as reduction in triglyceride level; assay type: functional
Mus musculus [7] = assay: Antihyperglycemic activity in db/db mouse assessed as reduction in plasma glucose level at 0.01 mg/kg, po; assay type: functional; set-up: scale not given: the % may be the effect or the level left
Mus musculus [8] = assay: Antihyperglycemic activity in db/db mouse assessed as reduction in plasma glucose level at 0.3 mg/kg, po; assay type: functional; set-up: scale not given: the % may be the effect or the level left
Rattus norvegicus [9] = assay: Toxicity in male Wistar rat assessed as heart to body weight ratio at 3 mg/kg, po measured after 28 days (reference value: 0.383 +/- 0.012); assay type: organism-based; set-up: dose 3 mg/kg, route oral; conditions: in vivo, 672 h
Rattus norvegicus [10] = assay: Toxicity in male Wistar rat assessed as liver to body weight ratio at 3 mg/kg, po measured after 28 days (reference value: 3.257 +/- 0.067); assay type: organism-based; set-up: dose 3 mg/kg, route oral; conditions: in vivo, 672 h
Rattus norvegicus [11] = assay: Toxicity in male Wistar rat assessed as kidney to body weight ratio at 3 mg/kg, po measured after 28 days (reference value: 0.745 +/- 0.012); assay type: organism-based; set-up: dose 3 mg/kg, route oral; conditions: in vivo, 672 h
Rattus norvegicus [12] = assay: Toxicity in male Wistar rat assessed as kidney to body weight ratio at 30 mg/kg, po measured after 28 days (reference value: 0.745 +/- 0.012); assay type: organism-based; set-up: dose 30 mg/kg, route oral; conditions: in vivo, 672 h
Rattus norvegicus [13] = assay: Toxicity in male Wistar rat assessed as brain to body weight ratio at 3 mg/kg, po measured after 28 days (reference value: 0.658 +/- 0.015); assay type: organism-based; set-up: dose 3 mg/kg, route oral; conditions: in vivo, 672 h
Rattus norvegicus [14] = assay: Toxicity in male Wistar rat assessed as epididymine to body weight ratio at 3 mg/kg, po measured after 28 days (reference value: 0.391 +/- 0.017); assay type: organism-based; set-up: dose 3 mg/kg, route oral; conditions: in vivo, 672 h
Rattus norvegicus [15] = assay: Toxicity in female Wistar rat assessed as liver to body weight ratio at 3 mg/kg, po measured after 28 days (reference value: 3.091 +/- 0.087); assay type: organism-based; set-up: dose 3 mg/kg, route oral; conditions: in vivo, 672 h
Rattus norvegicus [16] = assay: Toxicity in female Wistar rat assessed as spleen to body weight ratio at 30 mg/kg, po measured after 28 days (reference value: 0.237 +/- 0.012); assay type: organism-based; set-up: dose 30 mg/kg, route oral; conditions: in vivo, 672 h
Rattus norvegicus [17] = assay: Toxicity in female Wistar rat assessed as brain to body weight ratio at 3 mg/kg, po measured after 28 days (reference value: 0.970 +/- 0.023); assay type: organism-based; set-up: dose 3 mg/kg, route oral; conditions: in vivo, 672 h
Rattus norvegicus [18] = assay: Toxicity in female Wistar rat assessed as thymus to body weight ratio at 3 mg/kg, po measured after 28 days (reference value: 0.094 +/-0.01); assay type: organism-based; set-up: dose 3 mg/kg, route oral; conditions: in vivo, 672 h
Rattus norvegicus [19] = assay: Toxicity in male Wistar rat assessed as hemoglobin level at 3 mg/kg, po measured after 28 days (reference value: 13.66 +/- 0.23 g/dl); assay type: organism-based; set-up: dose 3 mg/kg, route oral; conditions: in vivo, 672 h
Rattus norvegicus [20] = assay: Toxicity in male Wistar rat assessed as […] level at 3 mg/kg, po measured after 28 days (reference value: 243.88 +/- 20.34 U/L); assay type: organism-based; set-up: dose 3 mg/kg, route oral; conditions: in vivo, 672 h
Rattus norvegicus [21] = assay: Toxicity in male Wistar rat assessed as SGOT level at 30 mg/kg, po measured after 28 days (reference value: 135.14 +/- 6.89 U/L); assay type: organism-based; set-up: dose 30 mg/kg, route oral; conditions: in vivo, 672 h
Rattus norvegicus [22] = assay: Toxicity in male Wistar rat assessed as albumin level at 3 mg/kg, po measured after 28 days (reference value: 3.66 +/- 0.10 g.dl); assay type: organism-based; set-up: dose 3 mg/kg, route oral; conditions: in vivo, 672 h
Rattus norvegicus [23] = assay: Toxicity in female Wistar rat assessed as hemoglobin level at 30 mg/kg, po measured after 28 days (reference value: 11.90 +/- 0.19 g/dl); assay type: organism-based; set-up: dose 30 mg/kg, route oral; conditions: in vivo, 672 h
Rattus norvegicus [24] = assay: Toxicity in female Wistar rat assessed as glucose level at 30 mg/kg, po measured after 28 days (reference value: 69.94 +/- 2.30 mg/dl); assay type: organism-based; set-up: dose 30 mg/kg, route oral; conditions: in vivo, 672 h
Rattus norvegicus [25] = assay: Toxicity in female Wistar rat assessed as […] level at 3 mg/kg, po measured after 28 days (reference value: 172.38 +/- 7.18 U/L); assay type: organism-based; set-up: dose 3 mg/kg, route oral; conditions: in vivo, 672 h
Rattus norvegicus [26] = assay: Toxicity in female Wistar rat assessed as ALP level at 30 mg/kg, po measured after 28 days (reference value: 172.38 +/- 7.18 U/L); conditions: in vivo, 672 h

Q: For `CCO[C@@H](Cc1ccc(OCCc2nc(-c3ccc(C)s3)oc2C)cc1)C(=O)O`, which EC50 [1] is on record?
A: Its EC50 is 0.31 pM.

Q: What about the Emax [2] of the same compound?
A: Its Emax is 165%.

Q: What about the Activity (Mus musculus [3]) of the same compound?
A: Its Activity is 61.9%.

Q: What about the Activity (Mus musculus [4]) of the same compound?
A: The Activity was 82%.

Q: And the Activity (Mus musculus [5])?
A: Its Activity is 83.1%.

Q: What about the ED50 (Mus musculus [6]) of the same compound?
A: The ED50 was 0.0188 mg/kg.

Q: What about the Activity (Mus musculus [7]) of the same compound?
A: The Activity was 52.7%.

Q: And the Activity (Mus musculus [8])?
A: The Activity was 58.2%.

Q: And the Ratio (Rattus norvegicus [9])?
A: The Ratio was 0.412.

Q: And the Ratio (Rattus norvegicus [10])?
A: Its Ratio is 7.505.

Q: What about the Ratio (Rattus norvegicus [11]) of the same compound?
A: The Ratio was 0.807.

Q: What about the Ratio (Rattus norvegicus [12]) of the same compound?
A: The Ratio was 0.955.

Q: And the Ratio (Rattus norvegicus [13])?
A: The Ratio was 0.72.

Q: And the Ratio (Rattus norvegicus [14])?
A: The Ratio was 0.36.

Q: And the Ratio (Rattus norvegicus [15])?
A: The Ratio was 6.221.

Q: And the Ratio (Rattus norvegicus [16])?
A: Its Ratio is 0.26.

Q: What about the Ratio (Rattus norvegicus [17]) of the same compound?
A: Its Ratio is 0.947.

Q: What about the Ratio (Rattus norvegicus [18]) of the same compound?
A: The Ratio was 0.101.

Q: What about the Activity (Rattus norvegicus [19]) of the same compound?
A: The Activity was 12.2 g/dL.

Q: And the Activity (Rattus norvegicus [20])?
A: The Activity was 470.5 U/L.

Q: What about the Activity (Rattus norvegicus [21]) of the same compound?
A: The Activity was 245.24 U/L.

Q: What about the Activity (Rattus norvegicus [22]) of the same compound?
A: The Activity was 3.91 g/dL.

Q: And the Activity (Rattus norvegicus [23])?
A: The Activity was 11.83 g/dL.

Q: What about the Activity (Rattus norvegicus [24]) of the same compound?
A: The Activity was 91.79 mg/dL.

Q: And the Activity (Rattus norvegicus [25])?
A: Its Activity is 248.13 U/L.

Q: And the Activity (Rattus norvegicus [26])?
A: Its Activity is 248.38 U/L.
